Values after ≈ are worked out from the molar mass of the structure shown. Active and inactive are the calls of the source. The rule behind the calls is not given here.
Key:
Type in all cases: functional
[1] = tested on: Acinetobacter baumannii; assay: Antibacterial activity against Acinetobacter baumannii HUMC1 cultured in RPMI 1640 medium supplemented with 10% FCS assessed as bacterial growth inhibition incubated for 20 hrs by CLSI based microbroth dilution method
Summary of the method: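 CLSI broth microdilution in RPMI 1640 + 10% FCS in place of CAMHB. Compounds in 2-fold dilution series; inoculum 5×10^5 CFU/mL. Plates held static at 35 °C for 20 h. MIC read visually as the lowest concentration with no visible growth. […] is the reciprocal of this MIC.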

[2] = tested on: Acinetobacter baumannii; assay: Antibacterial activity against Acinetobacter baumannii HUMC1 harboring FhuE deletion mutant assessed as bacterial growth inhibition incubated for 20 hrs by CLSI based microbroth dilution method
Summary of the method: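 Microbroth dilution per CLSI in RPMI 1640 + 10% FCS (in place of CAMHB). Compounds as 2-fold serial dilutions; inoculum 5×10^5 CFU/mL of previously described HUMC1-derived mutant strains. Incubated static at 35 °C for 20 h. MIC read visually as lowest concentration preventing visible growth.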

[3] = tested on: Staphylococcus aureus; assay: Antibacterial activity against Staphylococcus aureus USA300 UAMS-1625 assessed as bacterial growth inhibition incubated for 20 hrs by CLSI based microbroth dilution method
Summary of the method: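 CLSI broth microdilution in CAMHB against S. aureus USA300 UAMS-1625. Compounds in 2-fold dilution series; inoculum 5×10^5 CFU/mL. Incubated without shaking at 35 °C for 20 h. MIC read visually as the lowest concentration preventing visible growth. Fold changes are relative to the rifabutin MIC.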

[4] = Acinetobacter baumannii, HUMC1, 20 h, read-out: MIC

Row | Compound | MIC [1, 4] [µg/mL] | other results
1 | C#CCCN1CCC2(CC1)N=C1C(=C3NC(=O)/C(C)=C\C=C\[C@H](C)[C@H](O)[C@@H](C)[C@@H](O)[C@@H](C)[C@H](OC(C)=O)[C@H](C)[C@@H](OC)/C=C/O[C@@]4(C)Oc5c(C)c(O)c(c1c5C4=O)C3=O)N2 | 0.004 (≈ 0.00475 µM) | –
2 | CO[C@H]1/C=C/O[C@@]2(C)Oc3c(C)c(O)c4c(c3C2=O)C2=NC3(CCN([C@H]5CCCO5)CC3)NC2=C(NC(=O)/C(C)=C\C=C\[C@H](C)[C@H](O)[C@@H](C)[C@@H](O)[C@@H](C)[C@H](OC(C)=O)[C@@H]1C)C4=O | 0.016 (≈ 0.0186 µM) | –
3 | COC(=O)CCCN1CCC2(CC1)N=C1C(=C3NC(=O)/C(C)=C\C=C\[C@H](C)[C@H](O)[C@@H](C)[C@@H](O)[C@@H](C)[C@H](OC(C)=O)[C@H](C)[C@@H](OC)/C=C/O[C@@]4(C)Oc5c(C)c(O)c(c1c5C4=O)C3=O)N2 | 0.5 (≈ 0.561 µM) | –
4 | CO[C@H]1/C=C/O[C@@]2(C)Oc3c(C)c(O)c4c(c3C2=O)C2=NC3(CCCCC3)NC2=C(NC(=O)/C(C)=C\C=C\[C@H](C)[C@H](O)[C@@H](C)[C@@H](O)[C@@H](C)[C@H](OC(C)=O)[C@@H]1C)C4=O | 0.125 (≈ 0.158 µM) | MIC [2]: 0.5 µg/mL (≈ 0.633 µM)
5 | CO[C@H]1/C=C/O[C@@]2(C)Oc3c(C)c(O)c4c(c3C2=O)C2=NC3(CCN(CC5CC5)CC3)NC2=C(NC(=O)/C(C)=C\C=C\[C@H](C)[C@H](O)[C@@H](C)[C@@H](O)[C@@H](C)[C@H](OC(C)=O)[C@@H]1C)C4=O | 0.001 (≈ 0.00118 µM) | Activity [3]: Active; MIC [2]: 0.5 µg/mL (≈ 0.592 µM)
6 | CO[C@H]1/C=C/O[C@@]2(C)Oc3c(C)c(O)c4c(c3C2=O)C2=NC3(CCOCC3)NC2=C(NC(=O)/C(C)=C\C=C\[C@H](C)[C@H](O)[C@@H](C)[C@@H](O)[C@@H](C)[C@H](OC(C)=O)[C@@H]1C)C4=O | 2 (≈ 2.53 µM) | –
7 | CO[C@H]1/C=C/O[C@@]2(C)Oc3c(C)c(O)c4c(c3C2=O)C2=NC3(CCN(Cc5ccccc5)CC3)NC2=C(NC(=O)/C(C)=C\C=C\[C@H](C)[C@H](O)[C@@H](C)[C@@H](O)[C@@H](C)[C@H](OC(C)=O)[C@@H]1C)C4=O | 0.125 (≈ 0.142 µM) | Activity [3]: Active
8 | CO[C@H]1/C=C/O[C@@]2(C)Oc3c(C)c(O)c4c(c3C2=O)C2=NC3(CCN(C5CCCC5)CC3)NC2=C(NC(=O)/C(C)=C\C=C\[C@H](C)[C@H](O)[C@@H](C)[C@@H](O)[C@@H](C)[C@H](OC(C)=O)[C@@H]1C)C4=O (stereo in doubt; form 2) | – | MIC ([1]; 20 h): 0.004 µg/mL (≈ 0.00466 µM)
9 | CO[C@H]1/C=C/O[C@@]2(C)Oc3c(C)c(O)c4c(c3C2=O)C2=NC3(CCN(C5CCOCC5)CC3)NC2=C(NC(=O)/C(C)=C\C=C\[C@H](C)[C@H](O)[C@@H](C)[C@@H](O)[C@@H](C)[C@H](OC(C)=O)[C@@H]1C)C4=O | 0.008 (≈ 0.00914 µM) | –
10 | CO[C@H]1/C=C/O[C@@]2(C)Oc3c(C)c(O)c4c(c3C2=O)C2=NC3(CCN(CC5CCCCC5)CC3)NC2=C(NC(=O)/C(C)=C\C=C\[C@H](C)[C@H](O)[C@@H](C)[C@@H](O)[C@@H](C)[C@H](OC(C)=O)[C@@H]1C)C4=O (stereo in doubt; form 1) | 0.06 (≈ 0.0676 µM) | –
11 | CO[C@H]1/C=C/O[C@@]2(C)Oc3c(C)c(O)c4c(c3C2=O)C2=NC3(CCN(CC5CCCCC5)CC3)NC2=C(NC(=O)/C(C)=C\C=C\[C@H](C)[C@H](O)[C@@H](C)[C@@H](O)[C@@H](C)[C@H](OC(C)=O)[C@@H]1C)C4=O (stereo in doubt; form 2) | – | MIC ([1]; 20 h): 0.03 µg/mL (≈ 0.0338 µM)
12 | CO[C@H]1/C=C/O[C@@]2(C)Oc3c(C)c(O)c4c(c3C2=O)C(=N)C(N)=C(NC(=O)/C(C)=C\C=C\[C@H](C)[C@H](O)[C@@H](C)[C@@H](O)[C@@H](C)[C@H](OC(C)=O)[C@@H]1C)C4=O | 0.5 (≈ 0.704 µM) | –
13 | CO[C@H]1/C=C/O[C@@]2(C)Oc3c(C)c(O)c4c(c3C2=O)C2=NC3(CCN(C(C)(C)CC(C)(C)C)CC3)NC2=C(NC(=O)/C(C)=C\C=C\[C@H](C)[C@H](O)[C@@H](C)[C@@H](O)[C@@H](C)[C@H](OC(C)=O)[C@@H]1C)C4=O | 0.03 (≈ 0.0332 µM) | –
14 | CO[C@H]1/C=C/O[C@@]2(C)Oc3c(C)c(O)c4c(c3C2=O)C2=NC3(CC[N+](C)(C)CC3)NC2=C(NC(=O)/C(C)=C\C=C\[C@H](C)[C@H](O)[C@@H](C)[C@@H](O)[C@@H](C)[C@H](OC(C)=O)[C@@H]1C)C4=O.[I-] | 8 | –
15 | CO[C@H]1/C=C/O[C@@]2(C)Oc3c(C)c(O)c4c(c3C2=O)C2=NC3(CCN(C5CCN(C)CC5)CC3)NC2=C(NC(=O)/C(C)=C\C=C\[C@H](C)[C@H](O)[C@@H](C)[C@@H](O)[C@@H](C)[C@H](OC(C)=O)[C@@H]1C)C4=O | 0.25 (≈ 0.282 µM) | –
16 | CCOC(=O)N1CCC2(CC1)N=C1C(=C3NC(=O)/C(C)=C\C=C\[C@H](C)[C@H](O)[C@@H](C)[C@@H](O)[C@@H](C)[C@H](OC(C)=O)[C@H](C)[C@@H](OC)/C=C/O[C@@]4(C)Oc5c(C)c(O)c(c1c5C4=O)C3=O)N2 | 8 (≈ 9.27 µM) | –
